{"source": "ChEMBL document CHEMBL4376812", "about": "(J Med Chem, 2019)", "key": {"[1]": {"test": "Time during which drug concentration exceed invitro IC50 for TYK2 in mouse whole blood assessed as decrease in IFNalpha-induced STAT1 phosphorylation in C57BL/6 mouse at 15 mg/kg, po via gavage bid for 9 days with first dose given prior to first IL23 challenge and twice a day thereafter", "type": "ADME, organism-based", "conditions": "in vivo, 216 h", "how_it_was_run": "(§1)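 Drug levels were measured in the animals of the IL-23 acanthosis study, dosed orally twice daily. The duration was the time, in hours, that levels stayed at or above the in vitro mouse whole blood IC50 for IFNα-induced pSTAT1.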"}, "[2]": {"test": "Metabolic stability in mouse liver microsomes assessed as half life", "type": "ADME, Microsome", "how_it_was_run": "(§2)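 Liver microsomes from human, rat, mouse, dog, cynomolgus monkey and rabbit were incubated with compound. Stability is reported as half-life (T1/2, min). Values are means of at least three separate experiments.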"}, "[3]": {"target": "Cytochrome P450 2D6 (Homo sapiens, UniProt P10635)", "sequence (P10635 whole entry)": "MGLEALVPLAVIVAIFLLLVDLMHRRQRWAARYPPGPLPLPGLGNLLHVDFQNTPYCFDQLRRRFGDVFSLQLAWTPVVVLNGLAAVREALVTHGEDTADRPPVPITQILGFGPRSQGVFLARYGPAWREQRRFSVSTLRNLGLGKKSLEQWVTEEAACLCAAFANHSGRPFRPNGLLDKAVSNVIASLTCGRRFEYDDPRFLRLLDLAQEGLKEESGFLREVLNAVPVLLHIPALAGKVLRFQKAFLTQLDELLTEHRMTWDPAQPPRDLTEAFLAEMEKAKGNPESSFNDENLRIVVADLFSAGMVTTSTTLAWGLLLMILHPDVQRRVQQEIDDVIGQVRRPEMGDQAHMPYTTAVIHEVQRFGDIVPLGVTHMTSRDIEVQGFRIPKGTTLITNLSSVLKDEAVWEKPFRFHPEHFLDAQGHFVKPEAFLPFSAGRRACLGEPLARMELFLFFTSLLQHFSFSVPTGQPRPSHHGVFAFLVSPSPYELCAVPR", "test": "Inhibition of CYP2D6 (unknown origin)", "type": "ADME", "how_it_was_run": "(§3)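 Inhibition of CYP1A2, 2C9, 2C19, 2D6 and 3A4, read out as IC50. The highest concentration tested was 40 μM.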"}, "[4]": {"test": "AUC in dog at 10 mg/kg, po", "type": "ADME, organism-based, Canis lupus familiaris", "conditions": "in vivo", "how_it_was_run": "(§4)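 Oral PK: single dose of 10 mg/kg as a solution in ethanol/TPGS/PEG 300 (5:5:90) given to mouse, dog and monkey. Cmax (μM), AUC (μM × h) and bioavailability F (%) were derived, with F taken against the iv arm.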"}, "[5]": {"test": "Permeability coefficient, Kp across apical to basolateral side in human Caco2 cells", "type": "ADME, cell-based", "conditions": "Caco-2, read-out: permeability", "how_it_was_run": "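Caco-2 monolayer permeability measured in both directions, apical-to-basal and basal-to-apical, reported as Pc in nm/s. An efflux ratio was calculated from the two directions.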"}, "[6]": {"test": "AUC in C57BL/6 mouse at 10 mg/kg, po", "type": "ADME, organism-based", "conditions": "in vivo", "how_it_was_run": "as §4"}, "[7]": {"test": "AUC in cynomolgus monkey at 10 mg/kg, po", "type": "ADME, organism-based, Macaca fascicularis", "conditions": "in vivo", "how_it_was_run": "as §4"}, "[8]": {"target": "Cytochrome P450 2C19 (Homo sapiens, UniProt P33261)", "sequence (P33261 whole entry)": "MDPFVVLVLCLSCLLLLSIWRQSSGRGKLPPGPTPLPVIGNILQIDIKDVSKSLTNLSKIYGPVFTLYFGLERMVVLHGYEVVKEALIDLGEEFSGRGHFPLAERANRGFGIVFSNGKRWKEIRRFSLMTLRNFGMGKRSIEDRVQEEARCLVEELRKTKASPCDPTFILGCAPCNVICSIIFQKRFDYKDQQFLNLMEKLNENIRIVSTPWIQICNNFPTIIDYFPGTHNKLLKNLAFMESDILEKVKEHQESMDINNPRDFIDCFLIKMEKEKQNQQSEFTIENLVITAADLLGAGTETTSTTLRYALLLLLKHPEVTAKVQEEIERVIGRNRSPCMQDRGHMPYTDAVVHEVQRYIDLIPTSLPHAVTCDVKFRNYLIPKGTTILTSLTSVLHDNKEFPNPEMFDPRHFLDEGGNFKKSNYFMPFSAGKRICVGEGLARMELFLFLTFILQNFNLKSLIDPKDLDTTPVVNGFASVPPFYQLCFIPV", "test": "Inhibition of CYP2C19 (unknown origin)", "type": "ADME", "how_it_was_run": "as §3"}, "[9]": {"test": "Half life in dog at 2 mg/kg, iv", "type": "ADME, organism-based, Canis lupus familiaris", "conditions": "in vivo", "how_it_was_run": "(§5)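 Dog and monkey iv PK: 2 mg/kg given by iv administration. Clearance (mL min⁻¹ kg⁻¹), Vss, T1/2 (h) and MRT (h) were derived.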"}, "[10]": {"test": "Protein binding in mouse assessed as unbound fraction", "type": "ADME"}, "[11]": {"test": "Clearance in cynomolgus monkey at 2 mg/kg, iv", "type": "ADME, organism-based, Macaca fascicularis", "conditions": "in vivo", "how_it_was_run": "as §5"}, "[12]": {"test": "Metabolic stability in human liver microsomes assessed as half life", "type": "ADME, Microsome", "how_it_was_run": "as §2"}, "[13]": {"test": "Time during which drug concentration exceed invitro IC50 for TYK2 in mouse whole blood assessed as decrease in IFNalpha-induced STAT1 phosphorylation in C57BL/6 mouse at 7.5 mg/kg, po via gavage bid for 9 days with first dose given prior to first IL23 challenge and twice a day thereafter", "type": "ADME, organism-based", "conditions": "in vivo, 216 h", "how_it_was_run": "as §1"}, "[14]": {"target": "Cytochrome P450 3A4 (Homo sapiens, UniProt P08684)", "sequence (P08684 whole entry)": "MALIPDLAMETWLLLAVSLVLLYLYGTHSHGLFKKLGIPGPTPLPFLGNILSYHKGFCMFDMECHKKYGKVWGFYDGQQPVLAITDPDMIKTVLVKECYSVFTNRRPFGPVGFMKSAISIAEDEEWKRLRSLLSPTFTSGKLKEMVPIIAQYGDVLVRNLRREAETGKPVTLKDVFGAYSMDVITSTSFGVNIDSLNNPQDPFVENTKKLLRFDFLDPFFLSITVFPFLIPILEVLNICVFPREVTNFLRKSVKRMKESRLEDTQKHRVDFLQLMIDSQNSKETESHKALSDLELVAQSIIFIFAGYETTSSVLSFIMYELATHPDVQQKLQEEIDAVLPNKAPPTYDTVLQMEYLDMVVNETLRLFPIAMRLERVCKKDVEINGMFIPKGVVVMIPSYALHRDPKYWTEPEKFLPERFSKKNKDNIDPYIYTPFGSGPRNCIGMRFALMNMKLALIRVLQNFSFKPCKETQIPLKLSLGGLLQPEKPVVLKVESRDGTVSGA", "test": "Inhibition of CYP3A4 (unknown origin)", "type": "ADME", "how_it_was_run": "as §3"}, "[15]": {"test": "Metabolic stability in dog liver microsomes assessed as half life", "type": "ADME, Canis lupus familiaris, Microsome", "how_it_was_run": "as §2"}, "[16]": {"test": "MRT in C57BL/6 mouse at 1 mg/kg, iv", "type": "ADME, organism-based", "conditions": "in vivo", "how_it_was_run": "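Mouse iv PK: 1 mg/kg given in 80% PEG 400/20% water. Clearance (mL min⁻¹ kg⁻¹) and MRT (h) were derived.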"}}, "data": [{"smiles": "[2H]C([2H])([2H])NC(=O)c1nnc(NC(=O)C2CC2)cc1Nc1cccc(-c2ncn(C)n2)c1OC", "note": "[DEUCRAVACITINIB]", "values": [{"measurement": "T>IC50", "setting": "[1]", "result": 21, "unit": "h"}, {"measurement": "half-life", "setting": "[2]", "result": "> 2", "unit": "h"}, {"measurement": "IC50", "setting": "[3]", "result": "> 40", "unit": "µM"}, {"measurement": "AUC", "setting": "[4]", "result": 73.6, "unit": "µM·h"}, {"measurement": "Papp A→B", "setting": "[5]", "result": 7, "unit": "×10⁻⁶ cm/s"}, {"measurement": "AUC", "setting": "[6]", "result": 36.4, "unit": "µM·h"}, {"measurement": "AUC", "setting": "[7]", "result": 75.7, "unit": "µM·h"}, {"measurement": "IC50", "setting": "[8]", "result": "> 40", "unit": "µM"}, {"measurement": "half-life", "setting": "[9]", "result": 4.6, "unit": "h"}, {"measurement": "fraction unbound", "setting": "[10]", "result": 0.15}, {"measurement": "clearance", "setting": "[11]", "result": 4.8, "unit": "mL/min/kg"}, {"measurement": "half-life", "setting": "[12]", "result": "> 2", "unit": "h"}, {"measurement": "T>IC50", "setting": "[13]", "result": 19, "unit": "h"}, {"measurement": "IC50", "setting": "[14]", "result": "> 40", "unit": "µM"}, {"measurement": "half-life", "setting": "[15]", "result": "> 2", "unit": "h"}, {"measurement": "MRT", "setting": "[16]", "result": 3.6, "unit": "h"}]}]}
